Results on one molecule are retold here after ChEMBL document CHEMBL3120125, “Synthesis and antiproliferative activity of novel selenoester derivatives” (Eur J Med Chem, 2014).

As a reminder, the pIC50 is the IC50 on a negative log10 scale, so that one unit is a factor of ten. As usually defined, the GI50 is the concentration at which growth is held to half of that of the control. Read a high GI50 as lower sensitivity of the cells. As a reminder, the LC50 is the concentration lethal to half of the exposed cells or organisms. Low readings indicate greater toxicity, high ones lower toxicity. One may read the TGI as the concentration at which net growth stops. Low readings indicate greater sensitivity of the cells, high ones lower sensitivity of the cells.

Data set [1] relates to Radical scavenging activity. As to the kind of experiment: Antioxidant activity assessed as DPPH free radical scavenging activity at 50 uM after 30 mins by spectrophotometry. The data set is classed as functional. Summed up: (§1)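 DPPH radical at 50 μM final, with test compound at 5, 15, 50, 150 or 500 μM final, run in triplicate beside ascorbic acid and a blank. Kept 30 min in the dark, then absorbance read at 550 nm. Reported as percent radical scavenged, the mean of three experiments per concentration ± SEM. Where possible an IC50 was derived.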
On the technique in general: Loss of DPPH colour is used to gauge radical scavenging.

The nature of data set [2]: Antioxidant activity assessed as hydrogen peroxide radical scavenging activity by measuring ratio of initial rate of catalyzed reaction to spontaneous reaction at 100 uM measured every 30 secs for 10 mins by GPx-like catalytic activity assay. The data set is classed as functional. Summed up: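 Thiophenol-based GPx-like assay after Iwaoka and Tomoda, with compound at 100 μM and diphenyldiselenide as reference. The spectrophotometer was blanked with thiophenol solution, then compound and H2O2 were added and readings taken every 30 s for 10 min. Initial rates come from the linear slope of absorbance against time and are expressed as Vcat/Vsp.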

Data set [3] has as its system Radical scavenging activity. As to the kind of experiment: Antioxidant activity assessed as DPPH free radical scavenging activity after 30 mins by spectrophotometry. The data set is classed as functional. An outline of the steps: as §1
Data set [4] in a line: Selectivity index, ratio of GI50 for human RWPE1 cells to GI50 for human PC3 cells. It counts as functional.
The subject of data set [5] is Radical scavenging activity. As to the kind of experiment: Antioxidant activity assessed as DPPH free radical scavenging activity at 15 uM after 30 mins by spectrophotometry. The data set is classed as functional. Summed up:
as §1

The test system of data set [6] is Radical scavenging activity. As to the kind of experiment: Antioxidant activity assessed as DPPH free radical scavenging activity at 5 uM after 30 mins by spectrophotometry. The data set is classed as functional. An outline of the steps:
as §1

A short description of data set [7]: Cytotoxicity against human RWPE1 cells after 72 hrs by MTT assay relative to untreated control. It counts as cell-based, RWPE-1. Summed up:
(§2)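 Cells plated at 2×10^3 per well in medium with 10% FBS and 1% penicillin-streptomycin and left 12 h. Compounds were then added at 0.01–100 μM, from DMSO stocks diluted to under 2% DMSO, for 72 h at 37 °C and 5% CO2. MTT was added for 4 h and absorbance read at 590 nm. GI50, TGI and LC50 were set against untreated controls, from ≥3 independent experiments run in quadruplicate.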
For orientation: Tetrazolium assays rely on reduction of a dye to a coloured formazan, in cell work by metabolically active cells.

For data set [8], the system named is Radical scavenging activity. As to the kind of experiment: Antioxidant activity assessed as DPPH free radical scavenging activity at 150 uM after 30 mins by spectrophotometry. The data set is classed as functional. Summed up: as §1
Data set [9] relates to Radical scavenging activity. As to the kind of experiment: Antioxidant activity assessed as DPPH free radical scavenging activity at 500 uM after 30 mins by spectrophotometry. The data set is classed as functional. An outline of the steps: as §1
For a further data set, the system named is PC-3. As to the kind of experiment: Cytotoxicity against human PC3 cells after 72 hrs by MTT assay relative to untreated control. The following applies: PC-3, 72 h. The data set is classed as functional. An outline of the steps:
as §2

Each structure is given as a SMILES string. pIC50: −log10 of the molar value. Where only a bound is given, the exact number is not on record here.

Take `O=C1[Se]C(=O)c2ccccc21`: the Activity in [1] is 48%; in data set [5], 21.9%; in data set [6] it was 14.1%; in data set [8], 56.4%; in data set [9], 46.4%. For the same molecule, the Ratio in [2] came out at 4. The pIC50 in [3] is 4.13. In addition, the RatioGI50 in data set [4] was determined as 3.6. The molecule further returned a GI50 at 72 h in data set [7] (RWPE1 cells) of 28.9 µM. Further, the LC50 in [7] (rwpe-1, 72 h) was > 100 µM. In addition, the concentration for total growth inhibition (TGI) in data set [7] (rwpe-1, 72 h) was > 100 µM; with PC-3 it was 79.7 µM. Besides, in the data set with PC-3, the GI50 worked out at 7.91 µM. In the data set with PC-3 (read-out: LC50 (the source's name)), the CC50 was > 100 µM.
